In experiment [1] the target is T1, CDK6/cyclin D3 (Homo sapiens) (UniProt P30281+Q00534). Kind of experiment: Inhibition of recombinant full-length human CDK6/cyclinD3 at 500 nM using histone H1 as substrate measured after 40 mins in presence of [gamma33P]ATP by scintillation counting method relative to control. Format: protein-complex assay. Put shortly: (§1)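 Percent inhibition of kinase activity at a single compound concentration, measured by the outsourced Eurofins KinaseProfiler panel. Values are the mean of two independent experiments.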

For experiment [2], the target named is T2, CDK4/Cyclin D3 (Homo sapiens) (UniProt P11802+P30281). Kind of experiment: Inhibition of recombinant full-length human CDK4/cyclinD3 at 500 nM using Rb fragment as substrate measured after 40 mins in presence of [gamma33P]ATP by scintillation counting method relative to control. Format: protein-complex assay. Put shortly:
as §1

Experiment [3] concerns the target T3, CDK9/cyclin T1 (Homo sapiens) (UniProt O60563+P50750). In words: Inhibition of recombinant full-length human CDK9/cyclinT1 at 1 uM using KTFCGTPEYLAPEVRREPRILSEEEQEMFRDFDYIADWC peptide as substrate measured after 40 mins in presence of [gamma33P]ATP by scintillation counting method relative to control. In kind it is protein-complex assay. Put shortly:
as §1

Experiment [4] has as its system A549. In words: Antiproliferative activity against human A549 cells assessed as inhibition of cell viability at 10 uM after 72 hrs by CCK-8 assay relative to control. The following applies: A549, 72 h. Format: functional. The method, boiled down:
(§2)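 Single-concentration viability screen using CCK-8. Cells were seeded at 3000/well and treated for 72 h. A450 read after 1-4 h with reagent. Percent inhibition calculated against untreated control and blank wells as (Ac−As)/(Ac−Ab)×100%.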
A general note: Tetrazolium dyes change colour on reduction, which living cells bring about.

In experiment [5] the target is T2, CDK4/Cyclin D3 (Homo sapiens). In words: Inhibition of recombinant full-length human CDK4/cyclinD3 at 1 uM using Rb fragment as substrate measured after 40 mins in presence of [gamma33P]ATP by scintillation counting method relative to control. Format: protein-complex assay. Put shortly:
as §1

For experiment [6], the system named is NCI-H1299. In words: Antiproliferative activity against human H1299 cells assessed as inhibition of cell viability at 1 uM after 72 hrs by CCK-8 assay relative to control. Format: functional. The following applies: NCI-H1299, 72 h. The method, boiled down:
as §2

The target of experiment [7] is T3, CDK9/cyclin T1 (Homo sapiens). Kind of experiment: Inhibition of recombinant full-length human CDK9/cyclinT1 at 500 nM using KTFCGTPEYLAPEVRREPRILSEEEQEMFRDFDYIADWC peptide as substrate measured after 40 mins in presence of [gamma33P]ATP by scintillation counting method relative to control. In kind it is protein-complex assay. Put shortly:
as §1

Experiment [8] relates to A549. In words: Antiproliferative activity against human A549 cells assessed as inhibition of cell viability at 1 uM after 72 hrs by CCK-8 assay relative to control. Format: functional. The following applies: A549, 72 h. The method, boiled down:
as §2

Experiment [9] deals with NCI-H1299. In words: Antiproliferative activity against human H1299 cells assessed as inhibition of cell viability at 10 uM after 72 hrs by CCK-8 assay relative to control. In kind it is functional. The following applies: NCI-H1299, 72 h. Put shortly: as §2
Experiment [10] deals with T1, CDK6/cyclin D3 (Homo sapiens). Kind of experiment: Inhibition of recombinant full-length human CDK6/cyclinD3 at 1 uM using histone H1 as substrate measured after 40 mins in presence of [gamma33P]ATP by scintillation counting method relative to control. In kind it is protein-complex assay. Put shortly:
as §1

Active and inactive are the calls of the source. The calls are words filed in the database; no cut-off is given here.

This is an account of results in ChEMBL document CHEMBL4376814, “Novel cyclin-dependent kinase 9 (CDK9) inhibitor with suppression of cancer stemness activity against non-small-cell lung cancer” (Eur J Med Chem, 2019).

For `CN(C)C(=O)c1cc2cnc(Nc3ccc(S(=O)(=O)NCCCN=C=S)cc3)nc2n1C1CCCC1`, the inhibition (usually the relative decrease from the control value, in per cent) in experiment [1] was determined as 59%; in experiment [2] it was 85%; in [3], 97%; in experiment [5] it was 90%; in [7], 96%; in experiment [10] it was 89%. Further, the results for the inhibition at 10 µM in experiment [4] and in [9] were 102% and 72.8%, respectively. The inhibition at 1 µM came out at 41.3% in experiment [6] and 58.9% in experiment [8].
As to `CN(C)C(=O)c1cc2cnc(Nc3ccccc3NC(=O)CCCCCCCN=C=S)nc2n1C1CCCC1`, the values for the inhibition in experiment [3], in [5] and in [10] were 11%, 14% and 1%, respectively.
Regarding `CN(C)C(=O)c1cc2cnc(Nc3ccc(C(=O)NCCCCCCN=C=S)cc3)nc2n1C1CCCC1`, the inhibition stood at 63% in experiment [1]; 101% in experiment [2]; 96% in experiment [3]; 98% in [5]; 67% in [7]; 92% in [10]. For the same compound, the inhibition at 10 µM in experiment [4] came out at 100%; in experiment [9], 85%. Also, the inhibition at 1 µM in experiment [6] worked out at 49.4%; in experiment [8], 35.8%.
Regarding `CN(C)C(=O)c1cc2cnc(Nc3ccc(C(=O)NCCCCCCCN=C=S)cn3)nc2n1C1CCCC1`, the inhibition amounted to 46% in experiment [1]; 91% in [2]; 73% in experiment [3]; 84% in experiment [5]; 18% in experiment [7]; 64% in experiment [10].
Regarding `CN(C)C(=O)c1cc2cnc(Nc3ccc(C(=O)NCCCCN=C=S)cn3)nc2n1C1CCCC1`, the inhibition in experiment [1] stood at 53%; in [2], 91%; in [3] it was 85%; in experiment [5], 95%; in experiment [7], 41%; in experiment [10], 88%.
`CN(C)C(=O)c1cc2cnc(Nc3ccc(N=C=S)cc3)nc2n1C1CCCC1`: the inhibition in [1] amounted to 43%; in [2], 89%; in [3], 96%; in [5] it was 94%; in [7], 93%; in experiment [10] it was 72%. Besides, the values for the inhibition at 10 µM in experiment [4] and in [9] were 97.9% and 83.7%, respectively. For the same compound, the inhibition at 1 µM in [6] is 46.9%; in experiment [8], 44.4%.
For the compound `CN(C)C(=O)c1cc2cnc(Nc3ccc(NC(=O)CCCCN=C=S)cc3)nc2n1C1CCCC1`, the inhibition came to 71% in experiment [1]; 100% in experiment [2]; 97% in experiment [3]; 97% in [5]; 99% in experiment [7]; 93% in [10]. Further, the inhibition at 10 µM in experiment [4] amounted to 102%; in experiment [9], 82.5%. The inhibition at 1 µM in experiment [6] was found to be 58.6%; in experiment [8] it was 38.2%.
In the case of `CN(C)C(=O)c1cc2cnc(Nc3ccc(C(=O)NCCCN=C=S)cn3)nc2n1C1CCCC1`, the inhibition in experiment [1] turned out to be 54%; in experiment [2], 92%; in experiment [3], 84%; in experiment [5], 95%; in experiment [7], 40%; in [10], 89%.
On to `CN(C)C(=O)c1cc2cnc(Nc3ccc(C(=O)NCCCCCN=C=S)cc3)nc2n1C1CCCC1`, for which the inhibition in experiment [1] is 79%; in experiment [2], 101%; in experiment [3], 97%; in experiment [5], 97%; in experiment [7], 97%; in [10], 94%. In addition, the values for the inhibition at 10 µM in experiment [4] and in experiment [9] were 100% and 76.5%, respectively. Also, the inhibition at 1 µM is 50.3% in experiment [6] and 29.3% in experiment [8].
As for `CN(C)C(=O)c1cc2cnc(Nc3ccc(NC(=O)CCCCCCN=C=S)cc3)nc2n1C1CCCC1`, the inhibition in experiment [1] is 65%; in experiment [2], 99%; in [3], 99%; in experiment [5], 97%; in experiment [7], 98%; in experiment [10] it was 86%. Moreover, the inhibition at 10 µM in [4] was 102%; in experiment [9] it was 80.9%. In addition, the results for the inhibition at 1 µM in [6] and in experiment [8] were 50.9% and 43.3%, respectively.
Regarding `CN(C)C(=O)c1cc2cnc(Nc3ccc(S(=O)(=O)NCCCCN=C=S)cc3)nc2n1C1CCCC1`, the inhibition in experiment [1] was 64%; in experiment [2] it was 91%; in experiment [3], 98%; in experiment [5], 90%; in experiment [7], 99%; in experiment [10], 92%. Besides, the results for the inhibition at 10 µM in experiment [4] and in experiment [9] were 101% and 72.7%, respectively. Further, the inhibition at 1 µM in [6] amounted to 29.9%; in experiment [8], 39.4%.
For `CN(C)C(=O)c1cc2cnc(Nc3ccc(C(=O)NCCCCCCN=C=S)cc3O)nc2n1C1CCCC1`, the inhibition in [3] was found to be 81%; in experiment [5] it was 45%; in experiment [7] it was 5%; in [10], 47%.
In the case of `CN(C)C(=O)c1cc2cnc(Nc3ccc(C(=O)NCCCCN=C=S)cc3)nc2n1C1CCCC1`, the inhibition in experiment [1] was found to be 79%; in experiment [2], 99%; in [3], 99%; in experiment [5] it was 98%; in experiment [7], 98%; in experiment [10], 93%. The inhibition at 10 µM in experiment [4] amounted to 102%; in experiment [9] it was 74.2%. The inhibition at 1 µM in experiment [6] is 55.2%; in experiment [8], 30.2%.
Regarding `CN(C)C(=O)c1cc2cnc(Nc3ccc(C(=O)NCCCCCCCN=C=S)cc3O)nc2n1C1CCCC1`, the inhibition amounted to 84% in [3], 37% in [5], 7% in experiment [7] and 42% in experiment [10].
Turning to `CN(C)C(=O)c1cc2cnc(Nc3ccc(C(=O)NCCCCCN=C=S)cn3)nc2n1C1CCCC1`, the inhibition in experiment [1] was determined as 55%; in [2], 94%; in experiment [3] it was 87%; in [5], 94%; in experiment [7], 37%; in [10], 87%.
Take `CN(C)C(=O)c1cc2cnc(Nc3ccc(NC(=O)CCCCCN=C=S)cc3)nc2n1C1CCCC1`: the inhibition in [1] is 64%; in experiment [2], 99%; in experiment [3], 97%; in experiment [5], 96%; in experiment [7], 99%; in [10] it was 90%. Moreover, the inhibition at 10 µM in [4] worked out at 100%; in experiment [9] it was 85%. For the same compound, the inhibition at 1 µM in experiment [6] was found to be 34.3%; in experiment [8], 56.1%.
With `CN(C)C(=O)c1cc2cnc(Nc3ccc(N4CCN(C(=O)CCCCCCCN=C=S)CC4)cn3)nc2n1C1CCCC1`, the inhibition in experiment [1] was 62%; in experiment [2], 91%; in experiment [3], 58%; in experiment [5] it was 98%; in [7], 3%; in [10], 93%.
For `CN(C)C(=O)c1cc2cnc(Nc3ccc(C(=O)NCCCCCCN=C=S)cn3)nc2n1C1CCCC1`, the inhibition in experiment [1] was 52%; in [2], 93%; in [3] it was 73%; in experiment [5], 95%; in experiment [7] it was 27%; in [10] it was 82%.
On to `O=C(CCCCCCCN=C=S)Nc1ccc(Nc2ncc3nnn(C4CCCC4)c3n2)cc1`, for which the inhibition in experiment [3] came to 78%; in [5] it was 19%; in experiment [7], 34%; in experiment [10] it was 42%.
On to `CN(C)C(=O)c1cc2cnc(NNC(=O)CCCCCCCN=C=S)nc2n1C1CCCC1`, for which the figures for the inhibition in [3] and in experiment [5] were 17% and 14%, respectively. In experiment [10], the inhibition result is “inactive”.
As for `CN(C)C(=O)c1cc2cnc(Nc3ccc(NC(=O)CCCCCCCN=C=S)c(F)c3)nc2n1C1CCCC1`, the inhibition in [1] was 51%; in [2], 75%; in [3], 87%; in experiment [5], 86%; in experiment [7] it was 76%; in experiment [10], 69%.
For the compound `CN(C)C(=O)c1cc2cnc(Nc3ccc(NC(=O)CCCCCCCN=C=S)cc3C(F)(F)F)nc2n1C1CCCC1`, the inhibition in [3] turned out to be 72%; in experiment [5] it was 63%; in experiment [7], 79%; in experiment [10] it was 1%.
